# According to ChEMBL document CHEMBL4689842, “EUbOPEN Chemogenomics Library wave 1” (2021):
# Test system: Fibroblast
# Experiment: Multiplex assay against human fibroblast
# Assay type: toxicity, cell-based
# Summary of the method: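 Tubulin, mitochondrial-mass and membrane-permeability phenotypes are per cents of healthy-nucleus cells. Cells were gated by CellPathfinder machine learning into Hoechst high-intensity objects or normal cells, normal cells into healthy, pyknosed or fragmented nuclei, and pyknosed cells into mitotic or apoptotic. Before that, live cells stained at seeding with Hoechst33342, BioTracker Green Microtubule Cytoskeleton Dye, MitoTracker Red and Annexin V Alexa Fluor 680 were imaged on a CQ1 microscope at 37°C and 5% CO2 after compound addition.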
# [1] = 12 h, 1 µM, compound concentration 1 uM, replicate 1
# [2] = 12 h, 1 µM, compound concentration 1 uM, replicate 2
# [3] = 12 h, 10 µM, compound concentration 10 uM, replicate 1
# [4] = 12 h, 10 µM, compound concentration 10 uM, replicate 2
# [5] = 24 h, 1 µM, compound concentration 1 uM, replicate 1
# [6] = 24 h, 1 µM, compound concentration 1 uM, replicate 2
# [7] = 24 h, 10 µM, compound concentration 10 uM, replicate 1
# [8] = 24 h, 10 µM, compound concentration 10 uM, replicate 2
compound,measurement,setting,value
COc1cc2ncnc(Nc3ccc(F)c(Cl)c3)c2cc1NC(=O)/C=C/CN1CCCCC1 [DACOMITINIB ANHYDROUS],Population Apoptotic (%),[1],72%
same,Population Fragmented Nuclei (%),[1],33%
same,Population Healthy Nuclei (%),[1],52%
same,Population Hoechst High Intensity Objects (%),[1],17%
same,Population Membrane Permeable-Phenotype (%),[1],6%
same,Population Mitochondria Different-Phenotype (%),[1],8%
same,Population Mitotic Cells (%),[1],27%
same,Population Normal (%),[1],82%
same,Population Pyknosed Nuclei (%),[1],14%
same,Population Tubulin-Different-Phenotype (%),[1],46%
same,Total Cell Count,[1],248
same,Population Apoptotic (%),[2],66%
same,Population Fragmented Nuclei (%),[2],56%
same,Population Healthy Nuclei (%),[2],36%
same,Population Hoechst High Intensity Objects (%),[2],57%
same,Population Membrane Permeable-Phenotype (%),[2],12%
same,Population Mitochondria Different-Phenotype (%),[2],25%
same,Population Mitotic Cells (%),[2],33%
same,Population Normal (%),[2],42%
same,Population Pyknosed Nuclei (%),[2],6%
same,Population Tubulin-Different-Phenotype (%),[2],25%
same,Total Cell Count,[2],103
same,Population Apoptotic (%),[3],58%
same,Population Fragmented Nuclei (%),[3],30%
same,Population Healthy Nuclei (%),[3],53%
same,Population Hoechst High Intensity Objects (%),[3],14%
same,Population Membrane Permeable-Phenotype (%),[3],7%
same,Population Mitochondria Different-Phenotype (%),[3],3%
same,Population Mitotic Cells (%),[3],41%
same,Population Normal (%),[3],85%
same,Population Pyknosed Nuclei (%),[3],15%
same,Population Tubulin-Different-Phenotype (%),[3],7%
same,Total Cell Count,[3],214
same,Population Apoptotic (%),[4],28%
same,Population Fragmented Nuclei (%),[4],47%
same,Population Healthy Nuclei (%),[4],40%
same,Population Hoechst High Intensity Objects (%),[4],35%
same,Population Membrane Permeable-Phenotype (%),[4],20%
same,Population Mitochondria Different-Phenotype (%),[4],16%
same,Population Mitotic Cells (%),[4],71%
same,Population Normal (%),[4],64%
same,Population Pyknosed Nuclei (%),[4],11%
same,Population Tubulin-Different-Phenotype (%),[4],16%
same,Total Cell Count,[4],94
same,Population Apoptotic (%),[5],72%
same,Population Fragmented Nuclei (%),[5],28%
same,Population Healthy Nuclei (%),[5],54%
same,Population Hoechst High Intensity Objects (%),[5],30%
same,Population Mitochondria Different-Phenotype (%),[5],22%
same,Population Mitotic Cells (%),[5],28%
same,Population Normal (%),[5],69%
same,Population Pyknosed Nuclei (%),[5],17%
same,Population Tubulin-Different-Phenotype (%),[5],46%
same,Total Cell Count,[5],210
same,Population Apoptotic (%),[6],100%
same,Population Fragmented Nuclei (%),[6],51%
same,Population Healthy Nuclei (%),[6],40%
same,Population Hoechst High Intensity Objects (%),[6],57%
same,Population Membrane Permeable-Phenotype (%),[6],5%
same,Population Mitochondria Different-Phenotype (%),[6],16%
same,Population Mitotic Cells (%),[6],0%
same,Population Normal (%),[6],42%
same,Population Pyknosed Nuclei (%),[6],8%
same,Population Tubulin-Different-Phenotype (%),[6],16%
same,Total Cell Count,[6],106
same,Population Apoptotic (%),[7],58%
same,Population Fragmented Nuclei (%),[7],32%
same,Population Healthy Nuclei (%),[7],50%
same,Population Hoechst High Intensity Objects (%),[7],18%
same,Population Membrane Permeable-Phenotype (%),[7],6%
same,Population Mitochondria Different-Phenotype (%),[7],2%
same,Population Mitotic Cells (%),[7],41%
same,Population Normal (%),[7],81%
same,Population Pyknosed Nuclei (%),[7],17%
same,Population Tubulin-Different-Phenotype (%),[7],3%
same,Total Cell Count,[7],249
same,Population Apoptotic (%),[8],33%
same,Population Fragmented Nuclei (%),[8],53%
same,Population Healthy Nuclei (%),[8],36%
same,Population Hoechst High Intensity Objects (%),[8],30%
same,Population Membrane Permeable-Phenotype (%),[8],21%
same,Population Mitochondria Different-Phenotype (%),[8],13%
same,Population Mitotic Cells (%),[8],66%
same,Population Normal (%),[8],69%
same,Population Pyknosed Nuclei (%),[8],9%
same,Population Tubulin-Different-Phenotype (%),[8],17%
same,Total Cell Count,[8],91
Cn1nc(C(F)(F)F)cc1-c1cnc(N2CCc3cc(S(=O)(=O)Nc4c(F)cc(Cl)cc4F)cc(N4CCCC4=O)c32)nc1 [TP-020],Population Apoptotic (%),[1],69%
same,Population Fragmented Nuclei (%),[1],20%
same,Population Healthy Nuclei (%),[1],59%
same,Population Hoechst High Intensity Objects (%),[1],13%
same,Population Membrane Permeable-Phenotype (%),[1],35%
same,Population Mitochondria Different-Phenotype (%),[1],4%
same,Population Mitotic Cells (%),[1],30%
same,Population Normal (%),[1],86%
same,Population Pyknosed Nuclei (%),[1],20%
same,Population Tubulin-Different-Phenotype (%),[1],58%
same,Total Cell Count,[1],241
same,Population Apoptotic (%),[2],42%
same,Population Fragmented Nuclei (%),[2],56%
same,Population Healthy Nuclei (%),[2],26%
same,Population Hoechst High Intensity Objects (%),[2],34%
same,Population Membrane Permeable-Phenotype (%),[2],45%
same,Population Mitochondria Different-Phenotype (%),[2],18%
same,Population Mitotic Cells (%),[2],57%
same,Population Normal (%),[2],65%
same,Population Pyknosed Nuclei (%),[2],17%
same,Population Tubulin-Different-Phenotype (%),[2],72%
same,Total Cell Count,[2],63
same,Population Apoptotic (%),[3],65%
same,Population Fragmented Nuclei (%),[3],30%
same,Population Healthy Nuclei (%),[3],57%
same,Population Hoechst High Intensity Objects (%),[3],7%
same,Population Membrane Permeable-Phenotype (%),[3],13%
same,Population Mitochondria Different-Phenotype (%),[3],1%
same,Population Mitotic Cells (%),[3],35%
same,Population Normal (%),[3],92%
same,Population Pyknosed Nuclei (%),[3],11%
same,Population Tubulin-Different-Phenotype (%),[3],3%
same,Total Cell Count,[3],192
same,Population Apoptotic (%),[4],33%
same,Population Fragmented Nuclei (%),[4],62%
same,Population Healthy Nuclei (%),[4],28%
same,Population Hoechst High Intensity Objects (%),[4],41%
same,Population Membrane Permeable-Phenotype (%),[4],10%
same,Population Mitochondria Different-Phenotype (%),[4],0%
same,Population Mitotic Cells (%),[4],66%
same,Population Normal (%),[4],58%
same,Population Pyknosed Nuclei (%),[4],8%
same,Population Tubulin-Different-Phenotype (%),[4],10%
same,Total Cell Count,[4],60
same,Population Apoptotic (%),[5],51%
same,Population Fragmented Nuclei (%),[5],19%
same,Population Healthy Nuclei (%),[5],57%
same,Population Hoechst High Intensity Objects (%),[5],9%
same,Population Membrane Permeable-Phenotype (%),[5],25%
same,Population Mitochondria Different-Phenotype (%),[5],4%
same,Population Mitotic Cells (%),[5],48%
same,Population Normal (%),[5],90%
same,Population Pyknosed Nuclei (%),[5],23%
same,Population Tubulin-Different-Phenotype (%),[5],55%
same,Total Cell Count,[5],246
same,Population Apoptotic (%),[6],57%
same,Population Fragmented Nuclei (%),[6],57%
same,Population Healthy Nuclei (%),[6],26%
same,Population Hoechst High Intensity Objects (%),[6],36%
same,Population Membrane Permeable-Phenotype (%),[6],18%
same,Population Mitochondria Different-Phenotype (%),[6],27%
same,Population Mitotic Cells (%),[6],42%
same,Population Normal (%),[6],63%
same,Population Pyknosed Nuclei (%),[6],16%
same,Population Tubulin-Different-Phenotype (%),[6],27%
same,Total Cell Count,[6],66
same,Population Apoptotic (%),[7],42%
same,Population Fragmented Nuclei (%),[7],22%
same,Population Healthy Nuclei (%),[7],66%
same,Population Hoechst High Intensity Objects (%),[7],10%
same,Population Membrane Permeable-Phenotype (%),[7],7%
same,Population Mitochondria Different-Phenotype (%),[7],1%
same,Population Mitotic Cells (%),[7],57%
same,Population Normal (%),[7],89%
same,Population Tubulin-Different-Phenotype (%),[7],2%
same,Total Cell Count,[7],188
same,Population Apoptotic (%),[8],50%
same,Population Fragmented Nuclei (%),[8],52%
same,Population Healthy Nuclei (%),[8],35%
same,Population Hoechst High Intensity Objects (%),[8],38%
same,Population Membrane Permeable-Phenotype (%),[8],8%
same,Population Mitochondria Different-Phenotype (%),[8],0%
same,Population Mitotic Cells (%),[8],50%
same,Population Normal (%),[8],61%
same,Population Pyknosed Nuclei (%),[8],11%
same,Population Tubulin-Different-Phenotype (%),[8],25%
same,Total Cell Count,[8],55
